# Laboratory results reported in ChEMBL document CHEMBL5113504, “Discovery of potent benzoxaborole inhibitors against SARS-CoV-2 main and dengue virus proteases” (Eur J Med Chem, 2022).
# What was measured:
# [1] = molecular target: Replicase polyprotein 1ab (Severe acute respiratory syndrome coronavirus 2) (UniProt P0DTD1); experiment: Inhibition of C-terminal His tagged SARS CoV-2 main protease transfected in Escherichia coli BL21 (DE3) using 2-Abz-Ser-AlaVal-Leu-Gln-Ser-Gly-Tyr(3-NO2)-Arg-OH as substrate at 50 uM preincubated for 15 mins followed by substrate addition and measured after 15 mins by FRET assay relative to control; conditions: time 30.0 min
# Genome polyprotein = Genome polyprotein (dengue virus type 2, UniProt P29990); experiment: Inhibition of full length DENV2 NS2B-NS3 protease in human HeLa cells expressing luciferase reporter gene incubated for 24 hrs by luminescence analysis; assay type: cell-based
# How it was run: (§1)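 Stable DENV2pro reporter HeLa cells seeded at 2×10^4 per well and dosed immediately; 24 h at 37 °C, lysed 15 min, coelenterazine (2.75 μM in PBS) injected, luminescence read 5 s. Triplicates; % inhibition vs untreated cells; EC50 by 4-parameter fit with cell-free background subtraction.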
# HeLa [2] = experiment: Cytotoxicity against human HeLa cells expressing luciferase-based DENV-2 protease reporter system assessed as reduction in cell viability by celltiter-blue assay; assay type: toxicity
# How it was run: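 CellTiter-Blue viability in HeLa reporter cells or Huh-7 cells, on plates run in parallel with the reporter or titer-reduction assay under the same treatment; each concentration in triplicate.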
# [3] = molecular target: Genome polyprotein (dengue virus type 2) (UniProt P29990); experiment: Inhibition of full length DENV2 NS2B-NS3 protease in human HeLa cells expressing luciferase reporter gene at 12.5 uM incubated for 24 hrs by luminescence analysis relative to control; assay type: cell-based; how it was run: as §1
# HeLa [4] = experiment: Cytotoxicity against human HeLa cells expressing renilla luciferase reporter construct assessed as reduction in cell viability at 12.5 uM by luciferase based analysis; assay type: toxicity
# [5] = molecular target: Replicase polyprotein 1ab (Severe acute respiratory syndrome coronavirus 2, UniProt P0DTD1); experiment: Inhibition of C-terminal His tagged SARS CoV-2 main protease transfected in Escherichia coli BL21 (DE3) using 2-Abz-Ser-AlaVal-Leu-Gln-Ser-Gly-Tyr(3-NO2)-Arg-OH as substrate preincubated for 15 mins followed by substrate addition and measured after 15 mins by FRET assay
# [6] = Permeability of compound in PBS at pH 7.4 measured after 5 hrs by HPLC-UV based PAMPA assay; assay type: ADME; conditions: pH 7.4, 5 h
SMILES,inhibition [1] [%],EC50 (Genome polyprotein) [µM],CC50 (HeLa [2]) [µM],inhibition [3] [%],Activity (HeLa [4]),IC50 [5] [µM],permeability [6]
COc1cccc(C(=O)Nc2ccc3c(c2)B(O)OC3)c1,24.3,6.4,> 100,60.1,–,–,–
O=C(Nc1ccccc1)Nc1ccc2c(c1)B(O)OC2,15.9,22.5,> 200,31,–,–,–
OB1OCc2ccccc21 [BENZOXABOROLE],< 10,–,> 100,< 10,Non-Toxic,–,–
CN(c1ccc2c(c1)B(O)OC2)S(=O)(=O)c1ccc(Cl)cc1,< 10,> 50,> 50,24.2,Non-Toxic,–,–
O=C(Nc1ccc2c(c1)B(O)OC2)c1cccc(OCC2CCCCC2)c1,29.3,–,123,79.1,–,–,–
COc1cccc(COc2cccc(C(=O)Nc3ccc4c(c3)B(O)OC4)c2)c1,45.7,–,> 200,90,–,–,–
Nc1ccc2c(c1)B(O)OC2,17.5,–,> 100,< 10,Non-Toxic,–,–
O=C(Oc1cncc(Cl)c1)c1cccs1,95,–,–,–,–,1.7,–
O=C(Nc1ccc2c(c1)B(O)OC2)c1ccc(OCc2ccccc2)cc1,39.6,8.8,> 50,54.4,–,–,–
Nc1ccc(C(=O)Nc2ccc3c(c2)B(O)OC3)cc1,39.7,–,> 200,14.3,–,–,–
O=C(Nc1ccc2c(c1)B(O)OC2)c1ccccc1OCc1ccccc1,40.6,6.1,> 50,66.7,–,–,Permeable
O=S(=O)(Nc1ccc2c(c1)B(O)OC2)c1ccc(Cl)cc1,< 10,9.2,> 50,51.6,–,–,Permeable
O=C(Nc1ccc2c(c1)B(O)OC2)c1ccc(C(F)(F)F)cc1,21,–,> 50,< 10,Non-Toxic,–,–
O=C(Nc1ccc2c(c1)B(O)OC2)c1cccc(OCc2ccccc2)n1,99.6,–,124,–,–,38.5,–
CC(C(=O)Nc1ccc2c(c1)B(O)OC2)c1cccc(Oc2ccccc2)c1 (stereo unspecified),19,3.1,> 50,76.7,–,–,–
O=[N+]([O-])c1ccc2c(c1)B(O)OC2,< 10,–,> 100,14.5,–,–,–
O=C(Nc1ccc2c(c1)B(O)OC2)c1cccc(Oc2ccccc2)c1,34.6,6.4,> 50,77.4,–,–,–
O=C(Nc1ccc2c(c1)B(O)OC2)c1ccc(N2CCOCC2)cc1,12.7,17.1,> 50,41.1,Non-Toxic,–,–
CCCCCC(=O)Nc1ccc2c(c1)B(O)OC2,< 10,19.2,> 200,37.2,–,–,–
Cc1onc(-c2ccc(F)cc2)c1C(=O)Nc1ccc2c(c1)B(O)OC2,< 10,21.6,> 100,32.6,Non-Toxic,–,–
OB1OCc2cc(F)ccc21 [TAVABOROLE],< 10,–,> 50,15.3,–,–,–
N#Cc1ccc(CNc2ccc3c(c2)B(O)OC3)cc1,< 10,–,> 100,41.8,–,–,–
O=C(Nc1ccc2c(c1)B(O)OC2)OCc1ccccc1,< 10,4,> 50,67.5,–,–,–
N#Cc1ccc(COc2cccc(C(=O)Nc3ccc4c(c3)B(O)OC4)c2)cc1,43.4,–,> 200,–,–,–,Permeable
O=C(Nc1ccc2c(c1)B(O)OC2)c1cccc(NCc2ccccc2)c1,46.9,5.2,144,73.6,–,56.9,–
